# Measurements reported in ChEMBL document CHEMBL1126066, “Biological activities and quantitative structure-activity relationships of spiro[imidazolidine-4,4'(1'H)-quinazoline]-2,2',5(3'H)-triones as aldose reductase inhibitors” (J Med Chem, 1992).
# Several values for one entry are separate records, joined by “and”; a condition that tells them apart may be missing. Identical values can stand only once.
# Assays:
# Rattus norvegicus [1] = assay: In vivo inhibition of polyol accumulation in the sciatic nerve of galactosemic rats, activity is measured as polyol contents; assay type: functional, organism-based
# How it was run: (§1)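 Male Wistar rats (SIC, 4 weeks old), three per group, had free access to water and a 20% galactose diet containing the compound for 6 days. Galactose-only and standard-diet groups served as controls. Rats were bled under ether anesthesia on day 7. Sciatic nerve polyol was measured by a modified Dvornik assay. % inhibition = (galactose control − treated)/(galactose control − normal) × 100. Student's t-test was used.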
# Rattus norvegicus [2] = assay: In vivo inhibition of polyol accumulation in the sciatic nerve of galactosemic rats, activity is expressed as percent inhibition of poloyl accumulation.; assay type: functional; design: concentration or dose not given beside the values; how it was run: as §1
# Rattus norvegicus [3] = assay: Compound was evaluated in vivo for […] at a dose of 90 mg/kg per day.; assay type: functional, organism-based
# Rattus norvegicus [4] = assay: Compound was evaluated in vivo for […] at a dose of 15 mg/kg per day.; assay type: functional, organism-based; conditions: Sciatic nerve; how it was run: as §1
# Rattus norvegicus [5] = assay: Compound was evaluated in vivo for 50% inhibition of enzymatic activity of partially purified AR from male rabbit sciatic nerve at a dose of 90 mg/kg per day.; assay type: functional, organism-based; how it was run: as §1
# Rattus norvegicus [6] = assay: Compound was evaluated in vivo for percent inhibition of polyol accumulation at a dose of 3 mg/kg per day.; assay type: functional
# How it was run: (§2)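 Galactosemic male Wistar rats (4 weeks old, n = 3) received the compound in a 20% galactose diet for 6 days and were killed on day 7. Sciatic nerve or lens polyol was measured by a modified Dvornik assay. Mean % inhibition = (galactose control − treated)/(galactose control − normal control) × 100.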
# Rattus norvegicus [7] = assay: Compound was evaluated in vivo for inhibition of polyol accumulation in rat at a dose of 15 mg/kg per day.
# Rattus norvegicus [8] = assay: Compound was evaluated in vivo for polyol content in lens of galactosemic rats at a dose of 3 mg/kg per day.
# Rattus norvegicus [9] = assay: Compound was evaluated in vivo for 50% inhibition of polyol accumulation in rat sciatic nerve at a dose of 3 mg/kg per day.
# Rattus norvegicus [10] = assay: Compound was evaluated in vivo for percent inhibition of polyol accumulation at a dose of 15 mg/kg per day; assay type: functional; how it was run: as §2
smiles,measurement,setting,value
CN1C(=O)Nc2ccccc2[C@@]12NC(=O)NC2=O,polyol content,Rattus norvegicus [1],8.4 µmol/g
same,Inhibition,Rattus norvegicus [2],39%
NN1C(=O)Nc2ccccc2C12NC(=O)NC2=O (stereo not drawn),polyol content,Rattus norvegicus [1],11.3 µmol/g
same,Inhibition,Rattus norvegicus [2],12.2%
CN1C(=O)Nc2cc(Cl)c([N+](=O)[O-])cc2C12NC(=O)NC2=O (stereo not drawn),polyol content,Rattus norvegicus [1],10.6 µmol/g
same,Inhibition,Rattus norvegicus [2],7.7%
CN1C(=O)Nc2cc3c(cc2C12NC(=O)NC2=O)OCO3 (stereo not drawn),polyol content,Rattus norvegicus [1],9.2 µmol/g
same,Inhibition,Rattus norvegicus [2],28.4%
CCN1C(=O)Nc2ccccc2C12NC(=O)NC2=O (stereo not drawn),polyol content,Rattus norvegicus [1],9.6 µmol/g
same,Inhibition,Rattus norvegicus [2],19.5%
CN1C(=O)Nc2ccc(OC(=O)/C=C/c3ccccc3)cc2C12NC(=O)NC2=O (stereo not drawn),polyol content,Rattus norvegicus [1],10.4 µmol/g
same,Inhibition,Rattus norvegicus [2],29.3%
O=C1NC(=O)C2(N1)NC(=O)Nc1ccccc12 (stereo not drawn),polyol content,Rattus norvegicus [1],10.7 µmol/g
same,Inhibition,Rattus norvegicus [2],15.1%
CN1C(=O)Nc2ccc([N+](=O)[O-])c(Cl)c2C12NC(=O)NC2=O (stereo not drawn),polyol content,Rattus norvegicus [1],11.5 µmol/g
same,Inhibition,Rattus norvegicus [2],0%
CN1C(=O)Nc2ccccc2C12NC(=O)NC2=O (stereo not drawn),polyol content,Rattus norvegicus [1],8.8 µmol/g
same,Inhibition,Rattus norvegicus [2],32.5%
CCOC(=O)c1ccc2c(c1)C1(NC(=O)NC1=O)N(C)C(=O)N2 (stereo not drawn),polyol content,Rattus norvegicus [1],11.1 µmol/g
same,Inhibition,Rattus norvegicus [2],22.2%
CN1C(=O)Nc2cc(N3CCOCC3)c([N+](=O)[O-])cc2C12NC(=O)NC2=O (stereo not drawn),polyol content,Rattus norvegicus [1],10.4 µmol/g
same,Inhibition,Rattus norvegicus [2],10.3%
Cc1cccc2c1C1(NC(=O)NC1=O)N(C)C(=O)N2 (stereo not drawn),polyol content,Rattus norvegicus [1],9.2 µmol/g
same,Inhibition,Rattus norvegicus [2],27.5%
CN1C(=O)Nc2ccc(Br)cc2C12NC(=O)NC2=O (stereo not drawn),polyol content,Rattus norvegicus [1],5.6 µmol/g
same,Inhibition,Rattus norvegicus [2],74.7%
CN1C(=O)Nc2c(N)cc(Cl)cc2C12NC(=O)NC2=O (stereo not drawn),polyol content,Rattus norvegicus [1],7 µmol/g
same,Inhibition,Rattus norvegicus [2],44.6%
CN1C(=O)Nc2c(Cl)cc(Cl)cc2C12NC(=O)NC2=O (stereo not drawn),polyol content,Rattus norvegicus [1],5.8 µmol/g
same,Inhibition,Rattus norvegicus [2],63.1%
COc1ccc2c(c1)NC(=O)N(C)C21NC(=O)NC1=O (stereo not drawn),polyol content,Rattus norvegicus [1],9.8 µmol/g
same,Inhibition,Rattus norvegicus [2],21%
CN1C(=O)Nc2ccc(Cl)cc2[C@@]12NC(=O)NC2=O,polyol content,Rattus norvegicus [3],42.4 µmol/g
same,polyol content,Rattus norvegicus [4],4.8 µmol/g
same,polyol content,Rattus norvegicus [5],2.8 µmol/g
same,polyol content,Rattus norvegicus [1],3.4 µmol/g
same,Inhibition,Rattus norvegicus [2],100%
same,Inhibition,Rattus norvegicus [6],23.4% and 0%
same,polyol content,Rattus norvegicus [7],59.2 µmol/g
same,polyol content,Rattus norvegicus [8],58.9 µmol/g
same,polyol content,Rattus norvegicus [9],7.5 µmol/g
CN1C(=O)Nc2cc(Cl)ccc2C12NC(=O)NC2=O (stereo not drawn),polyol content,Rattus norvegicus [1],11.4 µmol/g
same,Inhibition,Rattus norvegicus [2],22.3%
CN1C(=O)Nc2c(F)cccc2C12NC(=O)NC2=O (stereo not drawn),polyol content,Rattus norvegicus [1],9.5 µmol/g
same,Inhibition,Rattus norvegicus [2],29.9%
CN1C(=O)Nc2ccc(F)cc2[C@@]12NC(=O)NC2=O,polyol content,Rattus norvegicus [1],6.6 µmol/g
same,Inhibition,Rattus norvegicus [2],61%
CN1C(=O)Nc2ccc(Cl)cc2C12NC(=O)NC2=O (stereo not drawn),polyol content,Rattus norvegicus [1],6.7 µmol/g
same,Inhibition,Rattus norvegicus [2],68%
CN1C(=O)Nc2cc(Cl)c(Cl)cc2C12NC(=O)NC2=O (stereo not drawn),polyol content,Rattus norvegicus [1],7.5 µmol/g
same,Inhibition,Rattus norvegicus [2],52.9%
CN1C(=O)N(C)C2(NC(=O)NC2=O)c2ccccc21 (stereo not drawn),polyol content,Rattus norvegicus [1],9.2 µmol/g
same,Inhibition,Rattus norvegicus [2],28.4%
CN1C(=O)Nc2ccc(F)cc2C12NC(=O)NC2=O (stereo not drawn),polyol content,Rattus norvegicus [1],6.7 µmol/g
same,Inhibition,Rattus norvegicus [2],58.7%
COc1cc2c(cc1Cl)C1(NC(=O)NC1=O)N(C)C(=O)N2 (stereo not drawn),polyol content,Rattus norvegicus [1],8.3 µmol/g
same,Inhibition,Rattus norvegicus [2],24.6%
CN1C(=O)Nc2cccc(Cl)c2C12NC(=O)NC2=O (stereo not drawn),polyol content,Rattus norvegicus [1],11.9 µmol/g
same,Inhibition,Rattus norvegicus [2],17.5%
CN1C(=O)Nc2c(cc(F)c(F)c2F)C12NC(=O)NC2=O (stereo not drawn),polyol content,Rattus norvegicus [1],9.5 µmol/g
same,Inhibition,Rattus norvegicus [2],29.9%
CN1C(=O)Nc2ccc([N+](=O)[O-])cc2C12NC(=O)NC2=O (stereo not drawn),polyol content,Rattus norvegicus [1],12.1 µmol/g
same,Inhibition,Rattus norvegicus [2],15.5%
CN1C(=O)Nc2ccc(F)cc2[C@]12NC(=O)NC2=O,polyol content,Rattus norvegicus [1],12.1 µmol/g
same,Inhibition,Rattus norvegicus [2],15.5%
CC(C)CN1C(=O)N(C)C2(NC(=O)NC2=O)c2ccccc21 (stereo not drawn),polyol content,Rattus norvegicus [1],8.1 µmol/g
same,Inhibition,Rattus norvegicus [2],27.7%
CN1C(=O)Nc2c([N+](=O)[O-])cc(Cl)cc2C12NC(=O)NC2=O (stereo not drawn),polyol content,Rattus norvegicus [1],8 µmol/g
same,Inhibition,Rattus norvegicus [2],29.2%
CN1C(=O)Nc2cc([N+](=O)[O-])ccc2C12NC(=O)NC2=O (stereo not drawn),polyol content,Rattus norvegicus [1],10.3 µmol/g
same,Inhibition,Rattus norvegicus [2],11.5%
Cc1ccc2c(c1)C1(NC(=O)NC1=O)N(C)C(=O)N2 (stereo not drawn),polyol content,Rattus norvegicus [1],9 µmol/g
same,Inhibition,Rattus norvegicus [2],30.9%
CN1C(=O)Nc2ccc(Cl)cc2[C@]12NC(=O)NC2=O,polyol content,Rattus norvegicus [1],10.7 µmol/g
same,Inhibition,Rattus norvegicus [2],26.3%
COc1c(Cl)cc2c(c1Cl)NC(=O)N(C)C21NC(=O)NC1=O (stereo not drawn),polyol content,Rattus norvegicus [1],8.4 µmol/g
same,Inhibition,Rattus norvegicus [2],37.5%
Cc1cc2c(cc1Cl)C1(NC(=O)NC1=O)N(C)C(=O)N2 (stereo not drawn),polyol content,Rattus norvegicus [1],6.8 µmol/g
same,Inhibition,Rattus norvegicus [2],58%
COc1ccc2c(c1)C1(NC(=O)NC1=O)N(C)C(=O)N2 (stereo not drawn),polyol content,Rattus norvegicus [1],10.4 µmol/g
same,Inhibition,Rattus norvegicus [2],13.6%
Cc1ccc2c(c1)NC(=O)N(C)C21NC(=O)NC1=O (stereo not drawn),polyol content,Rattus norvegicus [1],8.4 µmol/g
same,Inhibition,Rattus norvegicus [2],37.5%
CN1C(=O)Nc2c([N+](=O)[O-])cc([N+](=O)[O-])cc2C12NC(=O)NC2=O (stereo not drawn),polyol content,Rattus norvegicus [1],10.1 µmol/g
same,Inhibition,Rattus norvegicus [2],14.1%
O=C1NC(=O)[C@@]2(CCOc3ccc(F)cc32)N1 [SORBINIL],inhibition in vivo at 15 mg/kg/day,Rattus norvegicus [10],90.2%
CN1C(=O)Nc2ccc(OC(=O)c3ccccc3)cc2C12NC(=O)NC2=O (stereo not drawn),polyol content,Rattus norvegicus [1],10.5 µmol/g
same,Inhibition,Rattus norvegicus [2],12.3%
